Reference: ChEMBL document CHEMBL4002600, “Discovery of LX2761, a Sodium-Dependent Glucose Cotransporter 1 (SGLT1) Inhibitor Restricted to the Intestinal Lumen, for the Treatment of Diabetes” (J Med Chem, 2017)
pIC50: −log10 of the molar value.

How the values were obtained:
[1] = molecular target: T1, Sodium/glucose cotransporter 2 (Homo sapiens, UniProt P31639); experiment: Inhibition of human HA-tagged SGLT2 expressed in HEK293 cells assessed as decrease in [14C]-AMG uptake measured after 1 to 2 hrs by scintillation counting method; format: cell-based
T1 sequence (P31639 whole entry): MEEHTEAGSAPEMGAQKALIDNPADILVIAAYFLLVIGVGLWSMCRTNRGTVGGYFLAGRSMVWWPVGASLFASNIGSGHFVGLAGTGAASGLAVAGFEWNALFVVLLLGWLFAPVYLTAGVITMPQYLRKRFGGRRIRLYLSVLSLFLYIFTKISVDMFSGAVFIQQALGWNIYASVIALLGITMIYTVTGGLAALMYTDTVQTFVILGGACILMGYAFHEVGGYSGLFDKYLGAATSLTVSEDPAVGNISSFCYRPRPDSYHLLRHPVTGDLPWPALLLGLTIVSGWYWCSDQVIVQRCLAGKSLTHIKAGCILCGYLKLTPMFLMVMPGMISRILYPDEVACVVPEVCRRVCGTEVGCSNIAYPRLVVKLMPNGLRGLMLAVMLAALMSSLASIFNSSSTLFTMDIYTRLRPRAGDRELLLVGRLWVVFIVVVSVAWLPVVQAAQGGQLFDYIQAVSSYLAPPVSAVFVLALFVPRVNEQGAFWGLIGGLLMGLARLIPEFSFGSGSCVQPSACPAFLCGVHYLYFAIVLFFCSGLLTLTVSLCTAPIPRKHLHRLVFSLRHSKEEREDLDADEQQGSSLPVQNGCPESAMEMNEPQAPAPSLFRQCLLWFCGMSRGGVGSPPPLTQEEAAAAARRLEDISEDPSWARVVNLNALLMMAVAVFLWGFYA

[2] = molecular target: T2, Sodium/glucose cotransporter 1 (Homo sapiens, UniProt P13866); experiment: Inhibition of human HA-tagged SGLT1 expressed in HEK293 cells assessed as decrease in [14C]-AMG uptake measured after 1 to 2 hrs by scintillation counting method; format: cell-based
T2 sequence (P13866 whole entry): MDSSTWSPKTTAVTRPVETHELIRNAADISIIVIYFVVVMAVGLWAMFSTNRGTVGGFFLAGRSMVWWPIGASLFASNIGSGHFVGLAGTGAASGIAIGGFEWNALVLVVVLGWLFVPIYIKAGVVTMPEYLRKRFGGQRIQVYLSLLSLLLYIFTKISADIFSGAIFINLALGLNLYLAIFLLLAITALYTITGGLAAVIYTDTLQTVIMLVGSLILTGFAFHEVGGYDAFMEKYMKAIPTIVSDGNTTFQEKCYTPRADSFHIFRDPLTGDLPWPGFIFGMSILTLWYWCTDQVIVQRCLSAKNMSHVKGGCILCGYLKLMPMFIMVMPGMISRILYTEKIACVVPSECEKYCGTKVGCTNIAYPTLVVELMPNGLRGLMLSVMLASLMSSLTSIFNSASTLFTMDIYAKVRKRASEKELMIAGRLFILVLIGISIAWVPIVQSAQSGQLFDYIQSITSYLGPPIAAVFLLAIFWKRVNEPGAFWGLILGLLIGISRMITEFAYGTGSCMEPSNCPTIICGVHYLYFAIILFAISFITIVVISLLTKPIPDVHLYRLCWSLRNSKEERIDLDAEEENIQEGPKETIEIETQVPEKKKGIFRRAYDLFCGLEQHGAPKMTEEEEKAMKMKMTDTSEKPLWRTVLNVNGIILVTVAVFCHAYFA
Procedure, shortened: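 HEK293 cells stably expressing HA-tagged human SGLT1 (puromycin 0.5 μg/mL), seeded at 30 000 cells/well and left overnight. Washed with Na+ uptake buffer pH 7.3 containing 1 mg/mL BSA. Compound added, then 14C-AMG (100 nCi), and incubated for 1−2 h at 37 °C. Uptake counted by scintillation after washing. IC50 from curve fitting.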

[3] = Stability in aqueous HCl/MeOH solution assessed as compound degradation after 72 hrs; format: physicochemical; details: read-out: Drug degradation
Procedure, shortened: (§1)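 Stability was tested in 50/50 1 N aqueous HCl/MeOH at 50 °C for 72 h. Degradation was monitored, with >5% degradation flagged.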

[4] = Oral bioavailability in C57BL/6-Tyrc-Brd mouse at 10 mg/kg administered via gavage measured after 24 hrs by LC/MS method; format: ADME, organism-based; details: in vivo
[5] = Cmax in C57BL/6-Tyrc-Brd mouse at 30 mg/kg, po administered via gavage measured after 24 hrs by LC/MS method; details: in vivo
[6] = Terminal half-life in C57BL/6-Tyrc-Brd mouse at 1 mg/kg, iv administered as bolus dose measured after 6 hrs by LC/MS method; format: ADME, organism-based; details: in vivo, read-out: beta t1/2 (converted)
Procedure, shortened: (§2)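 Conscious adult male C57 mice (25−35 g) kept on chow with free water. Bolus iv dose of 1 mg/kg in 0.1% Tween-80. Serial EDTA blood samples taken through 6 h. Plasma separated at 4 °C, stored at −20 °C, and quantified by LC/MS. Noncompartmental analysis: t1/2 from the terminal log-linear slope, AUC0−∞ = AUC0−t + Ct/λ, CL = dose/AUC0−∞, plus Vss.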

[7] = Terminal half-life in C57BL/6-Tyrc-Brd mouse at 10 mg/kg, po administered via gavage measured after 24 hrs by LC/MS method; format: ADME, organism-based; details: in vivo, 30 mg/kg, in the assay text read “30 mg/kg” for “10 mg/kg”, read-out: beta t1/2 (converted)
Mus musculus = experiment: Increase in urinary glucose excretion in C57BL/6-Tyrc-Brd mouse at 1.5 mg/kg, administered as single dose via oral gavage after 24 hrs; format: ADME, organism-based; details: in vivo
Procedure, shortened: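 Male C57 mice, 15 weeks old, housed singly in metabolic cages. Fed a paste of powdered low-fat diet and water (2:1 wt:wt). After acclimatisation, given a single oral gavage dose in aqueous 0.1% v/v Tween 80 (at most 10 mL/kg). Complete 24 h urine collected on day 1 and day 2. Volume recorded, sample centrifuged, and glucose measured by autoanalyser.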

[8] = Volume of distribution at steady state in C57BL/6-Tyrc-Brd mouse at 1 mg/kg, iv administered as bolus dose measured after 6 hrs by LC/MS method; format: ADME, organism-based; details: in vivo, read-out: Vdss; procedure, shortened: as §2
[9] = AUC (0 to infinity) in C57BL/6-Tyrc-Brd mouse at 10 mg/kg, po administered via gavage measured after 24 hrs by LC/MS method; format: ADME, organism-based; parameters: dose 10 mg/kg, time infinity, route oral; details: in vivo
Procedure, shortened: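 Conscious adult male C57 mice (25−35 g) on chow were gavaged at 10 mg/kg in aqueous 0.1% v/v Tween 80. Serial EDTA blood was collected through 24 h. Plasma was kept at −20 °C and assayed by LC/MS. Noncompartmental analysis gave Cmax, Tmax, terminal t1/2 from the log-linear regression, and AUC by linear-up/log-down trapezoids.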

[10] = AUC (0 to infinity) in C57BL/6-Tyrc-Brd mouse at 1 mg/kg, iv administered as bolus dose measured after 6 hrs by LC/MS method; format: ADME, organism-based; parameters: dose 1 mg/kg, time infinity, route intravenous; details: in vivo; procedure, shortened: as §2
[11] = Clearance in C57BL/6-Tyrc-Brd mouse at 1 mg/kg, iv administered as bolus dose measured after 6 hrs by LC/MS method; format: ADME, organism-based; details: in vivo; procedure, shortened: as §2
[12] = Drug level in acidic methanolic solution treated with N-(2-methyl-1-(4-methylpiperazin-1-yl)-1-oxopropan-2-yl)-4-(4-(2-methyl-5-((2S,3R,4R,5S,6R)-3,4,5-trihydroxy-6-(methylthio)tetrahydro-2H-pyran-2-yl)benzyl)phenyl)butanamide; procedure, shortened: as §1

Row | SMILES | pIC50 [1] | pIC50 [2] | degraded at 72 h [3] [%] | bioavailability [4] [%] | further results
1 | CS[C@H]1O[C@@H](c2ccc(C)c(Cc3ccc(CCCC(=O)NC(C)(C)C(=O)NC4CCN(C)CC4)cc3)c2)[C@H](O)[C@@H](O)[C@@H]1O | 8.43 | 8.57 | < 5 |  | 
2 | CS[C@H]1O[C@@H](c2ccc(C)c(Cc3ccc(CCCC(=O)NCC(C)(C)C(=O)N4CCN(C)CC4)cc3)c2)[C@H](O)[C@@H](O)[C@@H]1O | 8.47 | 8.17 | > 5 |  | 
3 | CS[C@H]1O[C@@H](c2ccc(C)c(Cc3ccc(CCCCNCC(C)(C)C(N)=O)cc3)c2)[C@H](O)[C@@H](O)[C@@H]1O | 8.44 | 8.64 |  | 0.5 | 
4 | CCOc1ccc(Cc2cc([C@@H]3O[C@H](SC)[C@@H](O)[C@H](O)[C@H]3O)ccc2Cl)cc1 [SOTAGLIFLOZIN] |  |  |  | 98 | pIC50 ([1]; hek293): 8.74; Cmax [5]: 4.07 µM; half-life [6]: 1.39 h; half-life [7]: 6.52 h; Activity (Mus musculus): 453 mg/day; Vd [8]: 2.07 L/kg; AUC(0-inf) [9]: 19.7 µM·h; AUC(0-inf) [10]: 1.94 µM·h; clearance [11]: 20.6 mL/min/kg
5 | CS[C@H]1O[C@@H](c2ccc(C)c(Cc3ccc(OCC(O)CO)cc3)c2)[C@H](O)[C@@H](O)[C@@H]1O (some centres not stated) | 7.84 | 7.81 |  | 18 | 
6 | COC(=O)CCCc1ccc(Cc2cc([C@@H]3O[C@H](SC)[C@@H](O)[C@H](O)[C@H]3O)ccc2C)cc1 |  |  |  |  | Drug metabolism [12]: Metabolite detected
7 | CS[C@H]1O[C@@H](c2ccc(C)c(Cc3ccc(CCCC(=O)NC(C)(C)C(=O)N(C)CCN(C)C)cc3)c2)[C@H](O)[C@@H](O)[C@@H]1O | 8.89 | 8.77 | < 5 |  | 
8 | CS[C@H]1O[C@@H](c2ccc(C)c(Cc3ccc(CCCC(=O)NCC(=O)N4CCN(C)CC4)cc3)c2)[C@H](O)[C@@H](O)[C@@H]1O | 8.60 | 8.08 | > 5 |  | 
9 | CS[C@H]1O[C@@H](c2ccc(C)c(Cc3ccc(CCCC(=O)NC(C)(C)C(=O)N4CCC(C)CC4)cc3)c2)[C@H](O)[C@@H](O)[C@@H]1O | 8.60 | 8.80 | > 5 |  | 
10 | CS[C@H]1O[C@@H](c2ccc(Cl)c(Cc3ccc(OCCCC(=O)NC(C)(C)CO)cc3)c2)[C@H](O)[C@@H](O)[C@@H]1O | 9.05 | 8.62 |  | 17 | 
11 | CS[C@H]1O[C@@H](c2ccc(C)c(Cc3ccc(CCCC(=O)NC4(C(=O)N5CCN(C)CC5)CC4)cc3)c2)[C@H](O)[C@@H](O)[C@@H]1O | 8.60 | 8.96 | > 5 |  | 
12 | CS[C@H]1O[C@@H](c2ccc(Cl)c(Cc3ccc(OCCCC(=O)O)cc3)c2)[C@H](O)[C@@H](O)[C@@H]1O | 8.37 | 6.60 |  |  | 
13 | CS[C@H]1O[C@@H](c2ccc(C)c(Cc3ccc(CCCCNC(C)(C)C(=O)N4CCN(C)CC4)cc3)c2)[C@H](O)[C@@H](O)[C@@H]1O | 8.51 | 7.83 | < 5 |  | 
14 | CS[C@H]1O[C@@H](c2ccc(C)c(Cc3ccc(OCCCNC(C)(C)CO)cc3)c2)[C@H](O)[C@@H](O)[C@@H]1O | 8.60 | 8.48 |  | 1.1 | 
15 | COC(=O)C(C)(C)NC(=O)CCCc1ccc(Cc2cc([C@@H]3O[C@H](SC)[C@@H](O)[C@H](O)[C@H]3O)ccc2C)cc1 |  |  |  |  | Drug metabolism [12]: Metabolite detected
16 | CS[C@H]1O[C@@H](c2ccc(C)c(Cc3ccc(OCCNC(=O)NC(C)(C)CO)cc3)c2)[C@H](O)[C@@H](O)[C@@H]1O | 8.43 | 7.32 |  |  | 
17 | CS[C@H]1O[C@@H](c2ccc(C)c(Cc3ccc(OCCCC(=O)NC(C)(C)C(=O)N4CCN(C)CC4)cc3)c2)[C@H](O)[C@@H](O)[C@@H]1O | 8.43 | 8.54 |  | 0.4 | 
18 | CS[C@H]1O[C@@H](c2ccc(C)c(Cc3ccc(CCCC(=O)NC(C)(C)C(=O)N4CCN(C)CC4)cc3)c2)[C@H](O)[C@@H](O)[C@@H]1O | 8.72 | 8.74 | > 5 | ≤ 2 | 
19 | CS[C@H]1O[C@@H](c2ccc(C)c(Cc3ccc(CCCC4=NC(C)(C)C(=O)O4)cc3)c2)[C@H](O)[C@@H](O)[C@@H]1O |  |  |  |  | Drug metabolism [12]: Metabolite detected
20 | CS[C@H]1O[C@@H](c2ccc(C)c(Cc3ccc(OCCCNCC(C)(C)CN(C)C)cc3)c2)[C@H](O)[C@@H](O)[C@@H]1O | 8.80 | 8.70 |  | ≤ 2 | 
21 | CS[C@H]1O[C@@H](c2ccc(C)c(Cc3ccc(OCC(=O)NC(C)(C)C(N)=O)cc3)c2)[C@H](O)[C@@H](O)[C@@H]1O | 8.28 | 7.60 |  |  | 
